Results reported in ChEMBL document CHEMBL3588824, “Bioactive Diterpenoids from the Leaves of Callicarpa macrophylla” (J Nat Prod, 2015).
Active and inactive are the calls of the source. No cut-off for these calls is given here.

Tests used:
PC-12 [1] = test: Stimulation of nerve growth factor-mediated neurite outgrowth in rat PC12 cells incubated for 96 hrs in presence of 20 ng/ml NGF by phase contrast microscopy; format: functional, cell-based
Method in brief: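 PC12 cells (DMEM, 5% FBS, 5% HS, 37 °C, 5% CO2) were detached with 1 mM EGTA/PBS for 15 min and seeded on poly-L-lysine at 3 × 10^4 cells/well. After 24 h they got test medium (1% FBS, 1% HS, 20 ng/mL NGF, graded compound levels) for 96 h. Cells were scored by phase contrast (neurite ≥ soma diameter) as % neurite-bearing; triplicates; EC50 by regression.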

PC-12 [2] = test: Stimulation of neurite outgrowth in rat PC12 cells incubated for 96 hrs in absence of 20 ng/ml NGF by phase contrast microscopy; format: functional, cell-based
[3] = Rattus norvegicus, PC-12, 96 h, read-out: EC50

| Structure (SMILES) | EC50 (PC-12 [1]; [3]) [µM] | EC50 (PC-12 [1]; pc-12) | Activity (PC-12 [2]) |
| --- | --- | --- | --- |
| C=C1CC[C@H]2C(C)(C)C(=O)CC[C@]2(C)[C@H]1CC/C(C)=C/C(=O)O | 6 | – | – |
| CC(C)[C@]12CC[C@@]34O[C@@]3(CC[C@H]3[C@](C)(C(=O)O)CCC[C@@]34C)[C@H]1O2 | – | Not Active | inactive |
| CC(C)[C@@]12CC[C@@]3(CC[C@H]4[C@](C)(C(=O)O)CCC[C@]4(C)C3=O)[C@@H]1O2 | > 30 | – | – |
| CC(C)[C@@]12C=C3[C@@H](O)C[C@@H]4[C@@](C)(C(=O)O)CCC[C@@]4(C)[C@]3(CC1)OO2 | 10.6 | – | – |
| C=C[C@@]1(C)CC[C@H]2C(=CC[C@H]3[C@](C)(CO)CCC[C@]23C)[C@H]1O | 7.6 | – | – |
| CC1(C)C(=O)CC[C@]2(C)[C@@H]1CC[C@]13C[C@@H](CC[C@H]12)[C@](O)(CO)C3 | 19.7 | – | – |
| C=C[C@@]1(C)CC[C@H]2C(=CC[C@@H]3[C@]2(C)CCC[C@@]3(C)C(=O)O)[C@H]1O | 16 | – | – |
| CC(=O)OC[C@]1(O)C[C@]23CC[C@@H]4C(C)(C)C(=O)CC[C@@]4(C)[C@@H]2CC[C@@H]1C3 | 11 | – | – |
| C=C[C@@]1(C)CCC2=C(C1)[C@H](OC)C[C@H]1[C@](C)(CO)CCC[C@]21C | – | Not Active | inactive |
| CC(C)c1ccc2c(c1)[C@H](O)C[C@H]1[C@](C)(C(=O)O)CCC[C@]21C | – | Not Active | inactive |
| C=C[C@@]1(C)CCC2=C(C1)[C@H](OC)C[C@H]1[C@](C)(C(=O)O)CCC[C@]21C | – | Not Active | inactive |
| CC(C)c1ccc2c(c1)C(=O)C[C@H]1[C@](C)(C(=O)O)CCC[C@]21C | – | Not Active | inactive |
| C=C(C)c1ccc2c(c1)CC[C@H]1[C@](C)(C(=O)O)CCC[C@]21C | > 30 | – | – |
| C=C[C@@]1(C)CC[C@H]2C(=CC[C@@H]3[C@]2(C)CCC[C@@]3(C)O)[C@H]1O | – | Not Active | inactive |
